The list is not random: actives were taken first. Their share in the collection is about 1.9%.
Tb MetRS inh: T. brucei MetRS inhibitors, primary screen, biochemical, luminescence. methionyl-tRNA synthetase (Trypanosoma brucei brucei). purified T. brucei MetRS, ATP depletion, Kinase-Glo luminescence. inhibition, % at 11.9 µM. 360,000 tested, 0.4% active;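 active = inhibition above a per-plate cutoff of the control wells' mean inhibition plus 3 SD, cut at about 5.5% in these data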;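 also: 0% = DMSO wells median and 100% = median of wells with control inhibitor compound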
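assay system = parasite MetRS enzyme | timing = 15 min preincubation, 2 h reaction, all 25 °C | evaluation = percent inhibition relative to median high and low control wells | medium = HEPES buffer containing pyrophosphatase, BSA, spermine, DTT | compound = single dose, 11.9 µM final nominal, 0.9% final DMSO | detection = Kinase-Glo luminescence, ATP depletion format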
PLCg1 inh: PLC-gamma1 enzyme inhibitors, primary screen, biochemical, fluorescence, purified enzyme. inhibition, % at 12.2 µM. 370,000 tested, 0.84% active. fluorogenic substrate. 1-phosphatidylinositol 4,5-bisphosphate phosphodiesterase gamma-1 (Homo sapiens), P19174. AID 720700, 2013; in the data active = inhibition above about 9.5%
HGIII-sPLA2 inh: human group III sPLA2 inhibitors, primary screen, biochemical, QFRET, BODIPY PC-A2 liposome substrate; Group 3 secretory phospholipase A2 (Homo sapiens), Q9NZ20; QFRET BODIPY PC-A2 liposome hydrolysis, fluorescence; inhibition, % at 12.2 µM; 370,000 tested, 0.56% active; AID 743126, 2013;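 active = inhibition above mean plus 3 SD of compounds lying within the high and low control bounds, cut at about 19% in these data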;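 also: 0% = median of test compound wells and 100% = no enzyme DMSO wells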
PLC-beta3 inh: human PLC-beta3 inhibitors, primary screen, biochemical, fluorescence | 1-phosphatidylinositol 4,5-bisphosphate phosphodiesterase beta-3 (Homo sapiens), Q01970 | Purified PLC-beta3, fluorogenic substrate | inhibition, % at 12.2 µM | 370,000 tested, 0.18% active | AID 720704, 2013;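 also: 0% = median of compound wells on plate and 100% = full blocker control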
PLCgamma1 ctr: PLC-gamma1 enzyme inhibitors, counter-screen for PLC-beta3 inhibitor project, biochemical, fluorescence; purified PLC-gamma1, fluorogenic substrate; 3,300 tested, 3.1% active; inhibition, % at 12.3 µM; shares compounds with PLCg1 inh; in the data active = inhibition above about 9.5%
PLCbeta3 conf: PLC-beta3 inhibitor confirmation, biochemical, fluorescence, purified enzyme; shares compounds with PLCg1 inh; fluorogenic substrate fluorescence; 3,300 tested, 1% active; inhibition, % at 12.3 µM; AID 743261, 2014
Starred values were filed as active, the others as inactive; . = no result given. Rule as the data show it, unless noted: active = inhibition above about 11%; inactive = the rest.

SMILES	Tb MetRS inh	PLCg1 inh	HGIII-sPLA2 inh	PLC-beta3 inh	PLCgamma1 ctr	PLCbeta3 conf
NC(=S)N=Nc1c(O)n(CC(=O)Nc2ccccc2)c2ccccc12	1	7	10	2	.	.
COc1ccc(C=Nn2c(-c3n[nH]c4c3CCC4)n[nH]c2=S)cc1OCc1ccccc1	.	0	4	-2	.	.
O=C(CCC(=O)N1CCCc2ccccc21)N1CCN(S(=O)(=O)c2ccccc2)CC1	-1	11*	8	10	-6	-4
CC(C)CNC(=O)c1cc([N+](=O)[O-])ccc1N1CCOCC1	0	11*	8	5	-9	-5
O=C(Nc1ccc2c(c1)OCCO2)c1cc(-n2cnnc2)ccc1Cl	-1	11*	0	6	-8	-5
O=C(Cc1ccc(Cl)cc1)NNC(=S)NC(=O)c1cccs1	0	1	15	-3	.	.
CC(C)(C)C(=O)CSc1nnc(SCc2cccc3ccccc23)s1	.	0	-72	-3	.	.
Cc1ccc(/C=N/n2c(-c3ccco3)n[nH]c2=S)s1	0	11*	17	1	-12	-9
O=C1CC(SCCO)C(=O)N1c1ccc(Oc2ccccc2)cc1 (stereo not given)	0	15*	-7	3	-43	3
S=c1[nH]nc(-c2ccco2)n1/N=C/c1ccccc1Cl	0	0	18	-2	.	.
C#CCN1CC(N(C)CCO)CS1(=O)=O (stereo not given)	.	2	6	2	.	.
O=c1c2ccccc2c(=O)n2n1Cc1ccccc1C2	0	0	0	-5	.	.
O=S(=O)(N1CCOCC1)N1CCCN(S(=O)(=O)N2CCOCC2)CC1	-1	11*	3	6	0	4
CC(=O)Nc1ccc(S(=O)(=O)NCC2CCC(C(=O)N3CCCCC3)CC2)cc1 (stereo not given)	-1	9.9*	8	-8	-4	-3
Cc1cc(C(=O)N/N=C/C=C/c2cccc([N+](=O)[O-])c2)n[nH]1	-1	11*	5	10	3	4
CC12CCC(CC1=O)C2(C)C (stereo not given)	1	6	3	4	.	.
N/C(=N\OC(=O)CCCc1ccccc1)c1cccnc1	0	7	-7	12*	-8	-4
COc1ccc(N(C)C(=O)CCS(=O)(=O)c2cccc3nonc23)cc1	-1	8	4	11*	-4	0
CCN(C(=O)C1CCCN(c2nnc(-n3cccc3)s2)C1)c1ccccc1C (stereo not given)	.	6	2	3	.	.
Cc1ccccc1C(=O)N1CCC(C(=O)N2CCN(Cc3ccc4c(c3)OCO4)CC2)CC1	0	12*	-5	-1	-4	1
CC[n+]1ccccc1/C=C/c1ccc(N(C)C)cc1	-1	-24	-1	-28	.	.
S=C(NCCCc1cnc[nH]1)NCCCN(Cc1ccc(Cl)cc1)c1ccc(Br)cn1	-1	11*	-8	9	4	3
CN(C)S(=O)(=O)c1cc([N+](=O)[O-])ccc1N1CCCCCC1	0	10*	8	9	-3	-3
CC1=C2NC(N)=[N+](Cc3ccc4c(c3)OCO4)CC2n2c(=O)n(-c3ccccc3)c(=O)n2C1 (stereo not given)	.	-2	10	0	.	.
CCOC(=O)[C@]12CCCC=C1N(CCCOC)C(=O)[C@@H]2CC(=O)NCc1ccccc1	.	-1	-1	-2	.	.
SMILES	Tb MetRS inh	PLCg1 inh	HGIII-sPLA2 inh	PLC-beta3 inh	PLCgamma1 ctr	PLCbeta3 conf
COc1ccc(-n2c(SCC(=O)Nc3ccccc3-c3ccccc3)nnc2-c2ccco2)cc1	.	2	-2	1	.	.
CCc1cccc(NC(=S)Nc2ccc(CN3CCOCC3)cc2)c1	0	9.8*	1	2	-4	-1
CCc1ccc(C=NN2CCN(Cc3ccc(C)cc3C)CC2)cc1	.	-3	2	2	.	.
COC(=O)[C@]12C[C@H](CC(=O)NCC34CC5CC(CC(C5)C3)C4)C(=O)N(Cc3ccc(Cl)cc3Cl)C1=C[C@H](C1CCCC1)O[C@@H]2C	.	1	4	0	.	.
CC[C@]12c3[nH]c4ccc(Cl)cc4c3CCN1C(=O)[C@@H](CC(=O)NCc1ccco1)C[C@@H]2C(=O)N1CCN(C(=O)c2ccco2)CC1	0	-1	-5	-4	.	.
COc1ccc2c(c1)NC(=O)[C@@]2(CCN1C(=O)c2ccccc2C1=O)c1[nH]c2ccccc2c1CCN1C(=O)c2ccccc2C1=O	.	2	-2	-3	.	.
O=C(COC(=O)c1cc(=O)c2ccccc2o1)Nc1c(F)c(F)c(F)c(F)c1F	0	1	-2	-5	.	.
CN(C(=O)CCn1nnc(-c2cccs2)n1)C1CCCCC1	.	0	-4	-2	.	.
COc1cccc(C(=O)NC2CC3CCCC(C2)N3CC(=O)Nc2ccc(N(C)C)cc2)c1 (stereo not given)	0	11*	1	5	-4	0
COC(=O)c1ccc(NC(=O)C2CC3CCC2C3)cc1 (stereo not given)	-1	5	1	1	.	.
CCN(CC)S(=O)(=O)c1ccc2c(c1)c(=O)c(C(=O)NCCCN(C)c1ccccc1)cn2C	-1	-1	7	0	.	.
CNC[C@@H](Cc1ccccc1)NC[C@@H](CC1CCCCC1)NCCCc1ccccc1	0	13*	16	6	1	1
CC(=O)Nc1ccc(S(=O)(=O)NCc2cn3ccsc3n2)cc1	-1	11*	5	11*	-10	-1
COC(=O)CC(C(=O)Nc1cc(C(=O)OC)cc(C(=O)OC)c1)N1CCN(C)CC1 (stereo not given)	-2	14*	9	11*	-4	0
COc1ccc(CSC(=N)N)cc1[N+](=O)[O-]	-1	2	8	4	.	.
CC(C)(C)C1CCC(=O)N(CCC#N)CC1 (stereo not given)	0	11*	13	7	-4	0
COc1ccc(-c2csc(N(CC3CCCO3)C(=O)c3ccc(C)cc3)n2)cc1 (stereo not given)	0	14*	2	5	-4	-7
O=C(CN1C(=O)CCSc2ccccc21)Nc1ccc(F)cc1F	.	-1	9	0	.	.
O=C(O)c1cccc(NC2=C(N3CCOCC3)C(=O)c3ccccc3C2=O)c1	0	-1	0	-8	.	.
CCCCCn1cc(CCC(=O)Nc2ccc(Oc3cccnc3)cc2)c2ccccc21	.	-2	-45	-11	.	.

Assay outcomes (PubChem BioAssay)
